# Results as given in ChEMBL document CHEMBL3994613, “Diaryltriazenes as antibacterial agents against methicillin resistant Staphylococcus aureus (MRSA) and Mycobacterium smegmatis” (Eur J Med Chem, 2017).
# How the values were obtained:
# [1] = test system: Mycolicibacterium smegmatis; assay: Antimycobacterial activity against Mycobacterium smegmatis MC2 155 after 3 days by broth macrodilution method; type: functional; conditions: str. MC2 155, 72 h
# Staphylococcus aureus [2] = assay: Antibacterial activity against methicillin-resistant Staphylococcus aureus USA300 by broth microdilution method
# [3] = test system: Mycolicibacterium smegmatis; assay: Bactericidal activity against Mycobacterium smegmatis MC2 155 after 96 hrs by microdilution method; type: functional; conditions: str. MC2 155, 96 h
# How it was run: (§1)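 Microdilution in TSB broth. Inoculum from colonies grown 96 h on TSA, final 1×10^5 CFU/mL, aerobic 94–98 h at 37 °C, growth read on a plate reader, at least duplicate.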
# Escherichia coli [4] = assay: Antibacterial activity against Escherichia coli D22 after 18 to 20 hrs by microdilution method; type: functional
# How it was run: (§2)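 Broth microdilution per EUCAST in LB broth. Inoculum from 20–24 h colonies by CLSI direct colony suspension (LB agar for E. coli), final 2×10^4 CFU/mL. Read after 18–20 h aerobic incubation at 37 °C on plate reader, at least one duplicate.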
# [5] = Stability of the compound in organic solvent; type: physicochemical
# Staphylococcus aureus [6] = assay: Induction of membrane integrity impairment in Staphylococcus aureus USA300 assessed as cells with intact membrane at 2 ug/ml measured after 30 mins by Baclight assay relative to control; type: functional
# How it was run: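 LIVE/DEAD BacLight fluorescence assay. Dye was then added and incubated 15 min in the dark at room temperature. Intact membrane % came from a live/dead (isopropanol-killed) standard curve, at least triplicate, mean±SD.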
# Acinetobacter baumannii [7] = assay: Antibacterial activity against Acinetobacter baumannii ATCC 19606 after 18 to 20 hrs by broth microdilution method; type: functional; conditions: ATCC 19606 = CIP 70.34 = JCM 6841
# How it was run: (§3)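 Broth microdilution per EUCAST in TSB broth. Inoculum prepared by CLSI direct colony suspension from 20–24 h TSA colonies, final 3×10^4 CFU/mL. Aerobic incubation for 18–20 h at 37 °C, growth read on plate reader, at least one duplicate.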
# Staphylococcus aureus [8] = assay: Antibacterial activity against methicillin-resistant Staphylococcus aureus 1653 after 18 to 20 hrs by broth microdilution method; type: functional
# How it was run: (§4)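 EUCAST broth microdilution in LB broth. Inoculum from 20–24 h colonies on 5% sheep blood BHI agar, final 3×10^4 CFU/mL, 18–20 h aerobic at 37 °C, plate reader, at least duplicate.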
# [9] = test system: Mycolicibacterium smegmatis; assay: Antimycobacterial activity against Mycobacterium smegmatis MC2 155 after 94 to 98 hrs by microdilution method; type: functional; conditions: str. MC2 155; how it was run: as §1
# [10] = Stability of the compound in water; type: physicochemical; conditions: buffer
# Streptococcus pneumoniae [11] = assay: Antibacterial activity against Streptococcus pneumoniae R6 after 18 to 20 hrs by broth microdilution method; type: functional
# How it was run: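 Broth microdilution per EUCAST in BHI broth. Inoculum from colonies on BHI agar with 5% sheep blood, final 5×10^4 CFU/mL. Read after 18–20 h anaerobic incubation at 37 °C.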
# Streptococcus pneumoniae [12] = assay: Bactericidal activity against Streptococcus pneumoniae R6 after 18 to 20 hrs by broth microdilution method; type: functional
# Bacillus subtilis [13] = assay: Bactericidal activity against Bacillus subtilis ATCC 6051 after 18 to 20 hrs by broth microdilution method; type: functional
# Klebsiella pneumoniae [14] = assay: Antibacterial activity against Klebsiella pneumoniae ATCC 700603 after 18 to 20 hrs by broth microdilution method; type: functional; how it was run: as §3
# Enterococcus faecalis [15] = assay: Bactericidal activity against vancomycin resistant Enterococcus faecalis 501 after 18 to 20 hrs by broth microdilution method; type: functional
# How it was run: (§5)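 EUCAST microdilution in BHI broth. Inoculum from 20–24 h colonies on 5% sheep blood BHI agar, final 3×10^4 CFU/mL, 18–20 h aerobic at 37 °C, plate reader, at least duplicate.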
# Escherichia coli [16] = assay: Antibacterial activity against Escherichia coli DH10beta harboring pHuLUC3 after 18 to 20 hrs by microdilution method; type: functional
# How it was run: (§6)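 EUCAST broth microdilution in LB broth. Inoculum prepared by direct colony suspension from 20–24 h LB agar (E. coli DH10β) or 5% sheep blood BHI agar (MRSA USA300) growth. Final inoculum 2×10^4 CFU/mL, 18–20 h aerobic at 37 °C, growth read on a plate reader, at least duplicate.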
# Acinetobacter baumannii [17] = assay: Antibacterial activity against Acinetobacter baumannii ATCC BAA-1605 after 18 to 20 hrs by broth microdilution method; type: functional; how it was run: as §3
# Enterococcus faecalis [18] = assay: Antibacterial activity against vancomycin resistant Enterococcus faecalis 501 after 18 to 20 hrs by broth microdilution method; type: functional; how it was run: as §5
# Staphylococcus aureus [19] = assay: Bactericidal activity against methicillin-resistant Staphylococcus aureus 1653 after 18 to 20 hrs by broth microdilution method; type: functional; how it was run: as §4
# Escherichia coli [20] = assay: Antibacterial activity against N43 CGSC 5583 knock out Escherichia coli after 18 to 20 hrs by microdilution method; type: functional; how it was run: as §2
# [21] = Solubility of the compound in water; type: physicochemical; conditions: buffer
# Bacillus subtilis [22] = assay: Antibacterial activity against Bacillus subtilis ATCC 6051 after 18 to 20 hrs by broth microdilution method; type: functional; how it was run: as §2
# Klebsiella pneumoniae [23] = assay: Antibacterial activity against Klebsiella pneumoniae ATCC 13882 after 18 to 20 hrs by broth microdilution method; type: functional; how it was run: as §3
# Escherichia coli [24] = assay: Bactericidal activity against Escherichia coli D22 after 18 to 20 hrs by microdilution method; type: functional
# Pseudomonas aeruginosa = assay: Antibacterial activity against Pseudomonas aeruginosa PA0001 after 18 to 20 hrs by broth microdilution method; type: functional
# How it was run: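 EUCAST broth microdilution in LB broth. Inoculum from 20–24 h LB agar colonies (CLSI direct colony suspension), final 3×10^4 CFU/mL. Aerobic incubation 18–20 h at 37 °C, plate-reader read-out, at least one duplicate.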
# Staphylococcus aureus [25] = assay: Antibacterial activity against methicillin-resistant Staphylococcus aureus USA300 after 18 to 20 hrs by microdilution method; type: functional; how it was run: as §6
# [26] = Stability of the compound in solid state; type: physicochemical
# Staphylococcus aureus [27] = assay: Bactericidal activity against methicillin-resistant Staphylococcus aureus USA300 after 18 to 20 hrs by microdilution method; type: functional; how it was run: as §6
# Saccharomyces cerevisiae = assay: Antibacterial activity against Saccharomyces cerevisiae after 18 to 20 hrs by microdilution method
# How it was run: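 Microdilution in YEP broth against wild-type yeast grown on YEP agar. Final inoculum 1×10^5 CFU/mL. Read after 18–20 h aerobic incubation at 30 °C on plate reader, at least one duplicate.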
# Escherichia coli [28] = assay: Bactericidal activity against Escherichia coli DH10beta harboring pHuLUC3 after 18 to 20 hrs by microdilution method; type: functional; how it was run: as §6
smiles,measurement,setting,value
CO/N=C(\C(=O)N[C@@H]1C(=O)N2C(C(=O)O)=C(CSc3nc(=O)c(O)nn3C)CS[C@H]12)c1csc(N)n1 [CEFTRIAXONE],MIC,[1],32 µg/mL
C[C@H]1COc2c(N3CCN(C)CC3)c(F)cc3c(=O)c(C(=O)O)cn1c23.C[C@H]1COc2c(N3CCN(C)CC3)c(F)cc3c(=O)c(C(=O)O)cn1c23.O [LEVOFLOXACIN],MIC,Staphylococcus aureus [2],0.25 to 32 µg/mL
FC(F)(F)c1cc(Cl)ccc1/N=N/Nc1ccc(Cl)cc1C(F)(F)F,MBC,[3],128 µg/mL
same,MIC,Escherichia coli [4],2 µg/mL
same,Stability,[5],Stable
same,Cells with intact membrane,Staphylococcus aureus [6],31.2%
same,MIC,Acinetobacter baumannii [7],> 128 µg/mL
same,MIC,Staphylococcus aureus [8],1 µg/mL
same,MIC,[9],8 µg/mL
same,Stability,[10],Stable
same,MIC,Streptococcus pneumoniae [11],0.5 µg/mL
same,MBC,Streptococcus pneumoniae [12],1 µg/mL
same,MBC,Bacillus subtilis [13],32 µg/mL
same,MIC,Klebsiella pneumoniae [14],> 128 µg/mL
same,MBC,Enterococcus faecalis [15],> 128 µg/mL
same,MIC,Escherichia coli [16],> 128 µg/mL
same,MIC,Acinetobacter baumannii [17],> 128 µg/mL
same,MIC,Enterococcus faecalis [18],2 µg/mL
same,MBC,Staphylococcus aureus [19],1 µg/mL
same,MIC,Escherichia coli [20],> 128 µg/mL
same,solubility,[21],Soluble
same,MIC,Bacillus subtilis [22],1 µg/mL
same,MIC,Klebsiella pneumoniae [23],> 128 µg/mL
same,MBC,Escherichia coli [24],> 128 µg/mL
same,MIC,Pseudomonas aeruginosa,> 128 µg/mL
same,MIC,Staphylococcus aureus [25],1 to 128 µg/mL
same,Stability,[26],Stable
same,MBC,Staphylococcus aureus [27],1 µg/mL
same,MIC,Saccharomyces cerevisiae,> 128 µg/mL
CC[N+](/C=C/C(=O)OC)(CC)CC.O=[N+]([O-])c1ccc(/N=N/[N-]c2ccc([N+](=O)[O-])cc2C(F)(F)F)c(C(F)(F)F)c1,Stability,[5],Stable
same,Stability,[10],Stable
same,solubility,[21],Soluble
same,Stability,[26],Stable
N[C@@H]1CONC1=O [CYCLOSERINE],MIC,[1],105 µg/mL
CC1(C)S[C@@H]2[C@H](NC(=O)[C@H](N)c3ccc(O)cc3)C(=O)N2[C@H]1C(=O)O [AMOXICILLIN],MIC,[1],8 to 16 µg/mL
CC(=O)N(/N=N/c1ccc([N+](=O)[O-])cc1C(F)(F)F)c1ccc([N+](=O)[O-])cc1C(F)(F)F,MBC,[3],128 µg/mL
same,MIC,Escherichia coli [4],1 µg/mL
same,Stability,[5],Stable
same,Cells with intact membrane,Staphylococcus aureus [6],103%
same,MIC,Acinetobacter baumannii [7],> 128 µg/mL
same,MIC,Staphylococcus aureus [8],0.25 µg/mL
same,MIC,[9],16 µg/mL
same,Stability,[10],Stable
same,MIC,Streptococcus pneumoniae [11],0.06 µg/mL
same,MBC,Streptococcus pneumoniae [12],0.5 µg/mL
same,MBC,Bacillus subtilis [13],4 µg/mL
same,MIC,Klebsiella pneumoniae [14],> 128 µg/mL
same,MBC,Enterococcus faecalis [15],> 128 µg/mL
same,MIC,Escherichia coli [16],64 µg/mL
same,MIC,Acinetobacter baumannii [17],> 128 µg/mL
same,MIC,Enterococcus faecalis [18],4 µg/mL
same,MBC,Escherichia coli [28],> 128 µg/mL
same,MBC,Staphylococcus aureus [19],0.5 µg/mL
same,MIC,Escherichia coli [20],> 128 µg/mL
same,solubility,[21],Soluble
same,MIC,Bacillus subtilis [22],0.125 µg/mL
same,MIC,Klebsiella pneumoniae [23],> 128 µg/mL
same,MBC,Escherichia coli [24],> 128 µg/mL
same,MIC,Pseudomonas aeruginosa,> 128 µg/mL
same,MIC,Staphylococcus aureus [25],0.25 µg/mL
same,Stability,[26],Stable
same,MBC,Staphylococcus aureus [27],0.25 µg/mL
same,MIC,Saccharomyces cerevisiae,> 128 µg/mL
CO[C@@]1(NC(=O)Cc2cccs2)C(=O)N2C(C(=O)O)=C(COC(N)=O)CS[C@@H]21 [CEFOXITIN],MIC,[1],2 to 4 µg/mL
CC1(C)S[C@@H]2[C@H](NC(=O)[C@H](N)c3ccccc3)C(=O)N2[C@H]1C(=O)O [AMPICILLIN],MIC,[1],128 µg/mL
C/C(=C\C(=O)OCCCCCCCCC(=O)O)C[C@@H]1OC[C@H](C[C@@H]2O[C@H]2[C@@H](C)[C@H](C)O)[C@@H](O)[C@H]1O [MUPIROCIN],MIC,Staphylococcus aureus [2],0.5 to 64 µg/mL
